The species entered for test [1] is Cavia porcellus. Put plainly: Negative logarithm of antagonist concentration that requires doubling of agonist concentration to induce original agonist response. The note with it: read-out: pA2 (converted).
The target in test [2] is Opioid receptors; mu & delta (Rattus norvegicus) (UniProt P33533+P33535). Kind of test: Ratio of selective binding affinity of mu receptor to that of delta opioid receptor. Type of test: protein assay.
The target in the next test is Somatostatin receptor. Kind of test: Binding affinity in competition with [125I]- CGP-23996 in somatostatin receptor binding to rat brain membrane. An outline of the steps:
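Rat whole-brain membranes (adult male Sprague–Dawley) at 1.0% final tissue were incubated with 0.2 nM [125I]CGP 23,996 and analogues at 100–0.3 μM. Buffer was 50 mM Tris pH 7.4 with 2.0 mg/mL BSA, 20 μg/mL bacitracin and 5 mM MgCl2. Incubation ran 1 h at 37 °C and ended by rapid filtration through BSA-soaked GF/B filters.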

Test [3] is described as follows: Ratio of selective binding affinity of mu receptor to that of somatostatin receptor.
Test [4] has as its target Mu-type opioid receptor (Rattus norvegicus) (UniProt P33535). Kind of test: Percentage inhibition in competition with [3H]- CTOP in Opioid receptor mu 1 binding to rat brain membrane at 10000 nM.
For test [5], the species on record is Cavia porcellus. Kind of test: Intrinsic agonist activity in guinea Pig Ileum (GPI) was determined. Type of test: functional. The note with it: filed as agonist. The gist of the method: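 Longitudinal muscle–myenteric plexus strips of ileum from male Hartley guinea pigs (200–500 g) sat in Krebs–bicarbonate at 37 °C under 95% O2/5% CO2 at 1 g tension. Strips were field-stimulated at 0.1 Hz with 0.4-ms supramaximal pulses, and isometric twitches were recorded. Agonist action was taken as twitch inhibition. pA2 came from PL017 (μ agonist) dose–response curves without and with several antagonist concentrations.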

Test [6] deals with Mu-type opioid receptor (Rattus norvegicus) (UniProt P33535). Put plainly: Binding affinity of compound in competition with [3H]- CTOP in Opioid receptor mu 1 binding to rat brain membrane at 10000 nM.

pIC50: −log10 of the molar value.

Sequence of Mu-type opioid receptor (Rattus norvegicus) (P33535 whole entry): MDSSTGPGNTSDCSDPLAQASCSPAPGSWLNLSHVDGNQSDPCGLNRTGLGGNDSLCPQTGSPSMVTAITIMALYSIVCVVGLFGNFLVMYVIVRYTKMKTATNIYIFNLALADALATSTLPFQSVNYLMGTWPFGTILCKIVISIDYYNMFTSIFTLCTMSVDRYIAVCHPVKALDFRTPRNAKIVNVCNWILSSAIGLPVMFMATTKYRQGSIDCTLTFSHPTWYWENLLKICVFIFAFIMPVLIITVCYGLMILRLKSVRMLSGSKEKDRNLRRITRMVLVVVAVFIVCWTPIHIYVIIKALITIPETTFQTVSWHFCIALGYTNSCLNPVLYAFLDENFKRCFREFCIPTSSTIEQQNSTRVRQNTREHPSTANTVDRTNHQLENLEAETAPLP
Sequence of Opioid receptors; mu & delta (Rattus norvegicus) (P33533 whole entry, looked up): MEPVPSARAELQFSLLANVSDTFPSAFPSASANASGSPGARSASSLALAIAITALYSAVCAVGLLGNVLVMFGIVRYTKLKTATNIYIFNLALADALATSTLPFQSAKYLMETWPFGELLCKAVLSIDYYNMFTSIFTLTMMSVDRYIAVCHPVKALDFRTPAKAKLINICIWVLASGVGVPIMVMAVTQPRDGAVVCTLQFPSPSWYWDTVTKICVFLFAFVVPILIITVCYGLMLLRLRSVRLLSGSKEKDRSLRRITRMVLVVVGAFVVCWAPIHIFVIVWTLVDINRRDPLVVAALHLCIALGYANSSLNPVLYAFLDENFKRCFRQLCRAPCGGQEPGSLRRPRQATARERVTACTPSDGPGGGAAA
Sequence of Opioid receptors; mu & delta (Rattus norvegicus) (P33535 whole entry, looked up): as the sequence (P33535 whole entry) above

`C[C@@H](O)[C@H](NC(=O)[C@H]1NC(=O)[C@H]([C@@H](C)O)NC(=O)[C@H](CCCNC(=N)N)NC(=O)[C@@H](Cc2c[nH]c3ccccc23)NC(=O)[C@H](Cc2ccc(O)cc2)NC(=O)[C@@H](NC(=O)[C@H](N)Cc2ccccc2)CSSC1(C)C)C(N)=O`: the Kb in the test filed under Cavia porcellus [1] is 0.0759 µM. Besides, the Ratio in test [2] worked out at 2530; in test [3], 4020. Besides, the IC50 (commonly the midpoint of a concentration-inhibition curve) at Somatostatin receptor came to 8.452 µM.
For `C[C@@H](O)[C@H](NC(=O)[C@H]1NC(=O)[C@H](CC(N)=O)NC(=O)[C@H](Cc2ccc(O)cc2)NC(=O)[C@@H](NC(=O)[C@@H](N)Cc2ccccc2)CSSC1(C)C)C(N)=O`, the inhibition (commonly the drop in the measured response relative to a control, in per cent) in test [4] was 17%. Besides, the pIC50 (in general, the IC50 on a negative log10 scale, so that one unit is a factor of ten) on Somatostatin receptor was less than 4.00.
As to `C[C@@H](O)[C@H](NC(=O)[C@H]1NC(=O)[C@H]([C@@H](C)O)NC(=O)[C@H](CCCCN)NC(=O)C(Cc2c[nH]c3ccccc23)NC(=O)[C@H](Cc2ccc(O)cc2)NC(=O)[C@@H](NC(=O)C(N)Cc2c[nH]c3ccccc23)CSSC1(C)C)C(N)=O` (stereo in doubt), the figures for the Ratio in test [2] and in test [3] were greater than 1590 and 254, respectively. Further, the Activity entry in the test listed under Cavia porcellus [5] was “Agonist”.
As to `C[C@@H](O)[C@H](NC(=O)[C@@H]1NC(=O)[C@H](CCCCN)NC(=O)C(Cc2c[nH]c3ccccc23)NC(=O)[C@H](Cc2ccc(O)cc2)NC(=O)[C@@H](NC(=O)[C@@H](N)Cc2ccccc2)CSSC1(C)C)C(N)=O` (stereo in doubt), the inhibition in test [6] was 18%.
